Source: PubChem (The Scripps Research Institute Molecular Screening Center)
NPY Y2 blocker – NPY-Y2 (human) receptor antagonism; P49146; NPY-Y2 expressing cells, antagonist mode; inhibition, % at 2.7 µM; actives 0.99% (n = 140,000); in the data active means inhibition above about 17%;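 further: 0% = vehicle with agonist challenge and 100% = reference antagonist with challenge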
Target sequence (P49146 whole entry, looked up): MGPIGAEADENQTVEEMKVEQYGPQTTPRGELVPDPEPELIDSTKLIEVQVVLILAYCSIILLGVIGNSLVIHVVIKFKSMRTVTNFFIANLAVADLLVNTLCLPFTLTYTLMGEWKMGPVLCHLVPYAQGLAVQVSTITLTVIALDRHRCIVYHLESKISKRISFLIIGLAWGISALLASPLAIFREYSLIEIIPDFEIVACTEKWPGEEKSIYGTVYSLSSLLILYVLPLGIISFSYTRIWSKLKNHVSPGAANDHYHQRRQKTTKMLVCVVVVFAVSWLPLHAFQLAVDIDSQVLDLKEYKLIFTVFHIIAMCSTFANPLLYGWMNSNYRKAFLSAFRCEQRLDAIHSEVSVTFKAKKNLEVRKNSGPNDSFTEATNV
NPY-Y2 PAM-ag – potentiators or agonists of human neuropeptide Y receptor Y2; P49146; cells expressing NPY-Y2, potentiator/agonist read-out; activation, % at 3.6 µM; actives 0.45% (n = 220,000); AID 1359; in the data active means activation above about 27%;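 further: cells stimulated with NPY near EC25 plus isoproterenol at EC100; 0% = vehicle plus submaximal agonist and 100% = vehicle plus saturating agonist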
NPY-Y1 PAM-ag – potentiates or activates human NPY-Y1 receptor | actives 0.37% (n = 220,000) | NPY-Y1 expressing cells, potentiator/agonist activation | activation, % at 3.6 µM | P25929 | AID 1304; in the data active means activation above about 33%, passing the limit was not always enough;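 further: cells stimulated with NPY at EC10 then isoproterenol at EC100; 0% = low agonist plus stimulus and 100% = saturating agonist plus stimulus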
NPY-Y1 antag – antagonists of human neuropeptide Y receptor Y1; P25929; HEK293-CNG Y1 cells, membrane potential fluorescence; NPY at EC95, then isoproterenol; inhibition, % at 3.6 µM; actives 1% (n = 200,000); AID 1040;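 active means inhibition above the campaign mean inhibition of all tested compounds plus 3 SD, cut at about 20% in these data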;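 further: 0% = DMSO wells given NPY plus isoproterenol and 100% = isoproterenol alone without NPY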
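Test system: HEK293 cells co-expressing NPY Y1 receptor and cyclic-nucleotide gated channel; Also added: NPY (25 nM), isoproterenol (1 µM), Ro 20-1724 (25 µM); Compound dosing: one concentration, 3.6 µM, in 0.4% DMSO; Timing: dye 3 h, compound 60 min room temperature, stimulation 45 min; Technique: Membrane-potential fluorescent dye readout.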
NPY-Y2 pot conf – confirmation of human NPY-Y2 receptor potentiators or agonists. shares compounds with NPY-Y2 PAM-ag. cell-based NPY-Y2 potentiator/agonist assay. activation, % at 3.6 µM. actives 20% (n = 450); in the data active means activation above about 33%
NPY-Y1 potentiator – potentiates or activates NPY-Y1, counter-screen for NPY-Y2 hits; AID 1651; actives 20% (n = 450); shares compounds with NPY-Y2 PAM-ag; activation, % at 3.6 µM; Y1 HEK293-CNG cells, membrane potential fluorescence; in the data active means activation above about 45%;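 further: cells stimulated with submaximal NPY then isoproterenol with phosphodiesterase inhibitor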
NPY-Y1 agonist 2 – counter-screen for NPY-Y2 potentiators: agonists of human NPY-Y1. shares compounds with NPY-Y2 PAM-ag. HEK293 Y1-CNGC, membrane potential fluorescence, agonism. activation, % at 3.6 µM. actives 37% (n = 450). AID 1702;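 active means activation above the mean of DMSO-only control wells plus 3 SD, cut at about 18% in these data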;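 further: cells stimulated with 1 µM isoproterenol plus the PDE inhibitor Ro 20-1724; 0% = isoproterenol with DMSO and no NPY and 100% = 40 nM NPY; Y1 agonists lower the membrane potential dye signal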
CNGC inh – cyclic nucleotide gated channel inhibition as counter-screen; inhibition, % at 3.6 µM; AID 1703; actives 32% (n = 450); shares compounds with NPY-Y2 PAM-ag; HEK293-CNG parental, isoproterenol cAMP, membrane potential fluorescence;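 active means inhibition above the control-well mean plus 3 SD of those wells, cut at about 22% in these data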;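 further: 0% = DMSO with isoproterenol and 100% = DMSO without isoproterenol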
Y2 agonist ctr – activates human NPY-Y2 receptor in potentiator counter-screen; actives 56% (n = 450); shares compounds with NPY-Y2 PAM-ag; AID 1710; activation, % at 3.6 µM; HEK293 Y2/CNGC cells, membrane potential fluorescence, agonist mode;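 active means activation above the mean of solvent-only control wells plus 3 SD, cut at about 10% in these data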;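 further: cells stimulated by isoproterenol with no NPY added so direct agonism is tested; 0% = DMSO with isoproterenol alone and 100% = NPY at EC100 plus isoproterenol; agonism lowers probe fluorescence through less cAMP and CNG channel opening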
* = called active by the depositor; nt = no result given. Compounds with a hit are over-represented: about 1.9% of the library has one in this group of screens.

SMILES	NPY Y2 blocker	NPY-Y2 PAM-ag	NPY-Y1 PAM-ag	NPY-Y1 antag	NPY-Y2 pot conf	NPY-Y1 potentiator	NPY-Y1 agonist 2	CNGC inh	Y2 agonist ctr
FC(F)(F)c1cnc(NNC(=S)Nc2ccc(Cl)cc2)c(Cl)c1	5	42*	38	-5	8	-27	-14	-7	16*
COc1ccc(-c2noc(C(=O)NCc3ccc(F)cc3)n2)cc1OC	nt	-14	-30	10	nt	nt	nt	nt	nt
Cc1nnc(SCc2ccc([N+](=O)[O-])cc2)o1	nt	-9	-4	2	nt	nt	nt	nt	nt
O=C(CSc1nnc(-c2ccccc2)n1-c1ccccc1)c1ccc[nH]1	4	14	20	2	nt	nt	nt	nt	nt
CC(=O)SCCC(=O)Nc1ccccc1	-7	44*	26	-16	32	41	52*	37*	47*
CCOC(=O)C(=CNc1ccc(NC2=NCC(C)S2)cc1)C(=O)OCC (stereo not given)	2	47*	25	-2	11	29	15	-1	10
Cc1sc2cc3c(c(C(=O)c4ccccc4)[n+]2c1C)-c1cccc2cccc-3c12	6	31*	16	1	20	11	8	9	16*
CC1CCCN(C(=O)c2ccc3c(c2NCCO)C(=O)c2ccccc2C3=O)C1 (stereo not given)	-9	31*	29	-8	46*	62*	38*	31*	42*
COc1ccc(Cn2c(O)c(C=Nc3ccccc3C(=O)O)c3ccccc3c2=O)cc1	nt	54*	47	nt	17	29	28*	4	27*
O=C(NCC(=O)N(Cc1ccco1)C(C(=O)NC1CCCC1)c1ccncc1)c1cccs1 (stereo not given)	3	6	4	3	nt	nt	nt	nt	nt
CCn1[nH]c(=O)c(=Nc2c(C)n(C)n(-c3ccccc3)c2=O)cc1-c1ccc(Cl)cc1	1	41*	53	-7	38*	60*	43*	53*	30*
C/C(Cn1nnc([N+](=O)[O-])n1)=N\NC(=O)c1ccccc1O	nt	-19	-43	nt	nt	nt	nt	nt	nt
COc1ccc(F)cc1S(=O)(=O)N1CCC(C(N)=O)CC1	1	-5	4	2	nt	nt	nt	nt	nt
N#C/C(=C\c1ccc(F)c(Cl)c1)S(=O)(=O)c1ccccn1	nt	-1	5	nt	nt	nt	nt	nt	nt
O=[N+]([O-])c1cccc2c(N3CCOCC3)ccnc12	nt	40*	4	0	2	6	5	4	13*
COc1ccc(NS(=O)(=O)c2cc([N+](=O)[O-])ccc2N/N=C\c2c(C)[nH]c3ccccc23)cc1	1	-4	13	1	nt	nt	nt	nt	nt
O=C(COc1ccc(Cl)cc1)Nc1ncc([N+](=O)[O-])s1	nt	40*	-1	4	4	-6	-11	-4	10*
COCCCn1c(O)c(/C=C2\N=C(C#N)C(=Nc3ccc(C)cc3)O2)sc1=S	nt	37*	27	nt	19	9	-2	-4	27*
COC(=O)c1cccc(NC(=O)COc2cccc([N+](=O)[O-])c2)c1	nt	-10	-8	4	nt	nt	nt	nt	nt
COc1ccc(C(=O)N2CCC(O)(c3ccc(Cl)cc3)CC2)cc1OC	nt	95*	22	nt	-2	-10	-7	3	0
COCc1nc2ccccc2n1Cc1c(F)cccc1Cl	nt	0	7	4	nt	nt	nt	nt	nt
Oc1ccccc1N=Nc1nc(-c2ccccc2)c(-c2ccccc2)[nH]1	-9	45*	48	-2	57*	69*	64*	61*	63*
CCCCNC(=O)c1ccc(NC(C)=O)c(Cl)c1	nt	1	4	-2	nt	nt	nt	nt	nt
Cn1ccnc1SCC(=O)Nc1ccc(Cl)cn1	nt	13	10	8	nt	nt	nt	nt	nt
Cc1ccnc(NS(=O)(=O)c2ccc(NC(=O)c3cc(-c4ccc(Br)cc4)nc4ccccc34)cc2)n1	4	-9	3	0	nt	nt	nt	nt	nt
SMILES	NPY Y2 blocker	NPY-Y2 PAM-ag	NPY-Y1 PAM-ag	NPY-Y1 antag	NPY-Y2 pot conf	NPY-Y1 potentiator	NPY-Y1 agonist 2	CNGC inh	Y2 agonist ctr
COc1ccc(CN(CCC(c2ccccc2)c2ccco2)C(=O)c2ccco2)cc1 (stereo not given)	5	0	-38	13	nt	nt	nt	nt	nt
CN(C)C(CN=C1NS(=O)(=O)c2ccccc21)c1ccco1 (stereo not given)	nt	51*	16	-5	0	6	-3	-1	-3
S=c1nc[nH]c2c1[nH]c1ccc(Cl)cc12	nt	-11	8	nt	nt	nt	nt	nt	nt
CCN(CC)S(=O)(=O)c1cccc(-c2nnc(SCC(=O)c3cc(C)n(C)c3C)o2)c1	2	12	-12	-1	nt	nt	nt	nt	nt
Cc1ccc(Cl)cc1NC(=O)c1cc2ccccc2cc1O	nt	45*	37	nt	8	15	-5	20	19*
COc1cc2c(cc1OC)CN(c1nc(CN3CCOCC3)nc3sc4c(c13)CCCC4)CC2	4	-14	-52	2	nt	nt	nt	nt	nt
COC(=O)c1ccc(COc2ccc(C)cc2[N+](=O)[O-])o1	nt	56*	20	nt	6	-10	-15	-10	6
COc1ccc(C(O)C(CN2CCOCC2)c2ccccc2)cc1F (stereo not given)	2	-3	2	1	nt	nt	nt	nt	nt
O=C(Nc1ccccc1)n1cc(-c2ccccn2)c(N2CCOCC2)n1	nt	9	6	7	nt	nt	nt	nt	nt
Nc1nc(N2CCCCC2)nc2ccccc12	1	55*	-5	0	72*	79*	44*	40*	72*
COc1ccc(-c2csc(N3CCN(c4cc(C)nc5ccccc45)CC3)n2)cc1OC	nt	32*	-1	8	40*	39	16	33*	29*
COc1ccc(CCNc2ccc(N3C(=O)CC(C)C3=O)cc2[N+](=O)[O-])cc1OC (stereo not given)	nt	37*	-6	7	0	-36	-37	-17	-1
COc1ccc(NC(=O)CN2CCN(S(=O)(=O)c3ccc(Cl)cc3)CC2)cc1Cl	-1	17	8	6	nt	nt	nt	nt	nt
CC(Sc1ccsc1[N+](=O)[O-])C(=O)N1CCN(c2ccccn2)CC1 (stereo not given)	nt	9	19	2	nt	nt	nt	nt	nt
C=CCn1c(=O)c(C(=O)Nc2ccccc2O)c(O)c2ccccc21	4	53*	16	4	1	-9	-1	2	6
CCc1noc(C)c1C(=O)Nc1ncc(C)s1	2	32*	25	-1	-1	3	-1	2	-1
CN(CC(=O)Nc1ccc(F)cc1[N+](=O)[O-])Cc1ccccc1	nt	8	6	2	nt	nt	nt	nt	nt
COc1ccc(C2N(c3ccccc3)CCN2c2ccccc2)cc1O	nt	-14	-12	-1	nt	nt	nt	nt	nt
